Published values collected from several papers.
Compare with care: the assays were run in different laboratories. ≈ marks a conversion by molar mass, not a printed value.
Organism: Micrococcus luteus

O=C1NN=C(N=Cc2ccccc2O)C1=NNn1c(-c2ccccc2)nc2ccccc2c1=O has an MIC of 55.4 µM (microbial growth; broth dilution; 24 h).
CN[C@H](CC(C)C)C(=O)N[C@H]1C(=O)N[C@@H](CC(N)=O)C(=O)N[C@H]2C(=O)N[C@H]3C(=O)N[C@H](C(=O)N[C@H](C(=O)O)c4cc(O)cc(O)c4-c4cc3ccc4O)[C@H](O)c3ccc(c(Cl)c3)Oc3cc2cc(c3O[C@@H]2O[C@H](CO)[C@@H](O)[C@H](O)[C@H]2O[C@H]2C[C@](C)(N)[C@H](O)[C@H](C)O2)Oc2ccc(cc2Cl)[C@H]1O gave an MIC of 0.13 µg/mL (microbial growth; broth dilution; ML01).
O=C(O)c1cn(C2CC2)c2cc(N3CCNCC3)c(F)cc2c1=O has an inhibition zone of 25 mm (microbial growth; disc diffusion; 100 µg/mL; 24 h).
With CN[C@H](CC(C)C)C(=O)N[C@H]1C(=O)N[C@@H](CC(N)=O)C(=O)N[C@H]2C(=O)N[C@H]3C(=O)N[C@H](C(=O)N[C@H](C(=O)O)c4cc(O)cc(O)c4-c4cc3ccc4O)[C@H](O)c3ccc(c(Cl)c3)Oc3cc2cc(c3O[C@@H]2O[C@H](CO)[C@@H](O)[C@H](O)[C@H]2O[C@H]2C[C@](C)(N)[C@H](O)[C@H](C)O2)Oc2ccc(cc2Cl)[C@H]1O the MIC was 0.12 µg/mL (microbial growth; broth dilution; ATCC10240).
With O=C1NN=C(N=Cc2ccc(O)c(O)c2)C1=NNn1c(-c2ccccc2)nc2ccccc2c1=O the MIC was 53.5 µM (microbial growth; broth dilution; 24 h).
CC1(C)S[C@@H]2[C@H](NC(=O)[C@H](N)c3ccccc3)C(=O)N2[C@H]1C(=O)O has an inhibition of 100% (microbial growth; agar dilution; ATCC10240; 26.93 µM).
O=C(O)CN1C(=O)/C(=C/c2ccc(-c3ccc(N(c4ccccc4)c4ccccc4)cc3)c3ccccc23)SC1=S gave an MBC of 62.5 µg/mL (≈ 109 µM) (microbial killing; broth dilution; ATCC10240).
CC1=NN(CNc2c(O)c(S(=O)(=O)O)cc3ccccc23)C(=O)C1=NNn1c(-c2ccccc2)nc2ccccc2c1=O gave an MIC of 83.7 µM (microbial growth; broth dilution; 24 h).
The MIC of C/C=C(\C)c1cc(O)c(C)c(OC(=O)c2c(C)c(Cl)c(O)c(Cl)c2O)c1 is reported as 4 µg/mL (microbial growth; broth dilution; ML01).
